These results are taken from ChEMBL document CHEMBL5233289, “Synthesis of Quinoline and Dihydroquinoline Embelin Derivatives as Cardioprotective Agents” (J Nat Prod, 2023).

The source made the active and inactive calls. The rule behind the calls is not given here.

Data set [1] has as its system H9c2. Put plainly: Induction of oxidative stress in rat H9c2 cells assessed as increase in intracellular ROS level at 20 uM incubated for 24 hrs by DCFH-DA staining based fluorometric analysis. It is filed as toxicity, cell-based. Conditions: h9c2, 24 h. Put shortly:
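Intracellular ROS in H9c2 cells. Cells were treated with compound (20 μM) alone or with DOX (1 μM) over 24 h, with NAC (1 mM) as ROS inhibitor. They were then loaded with 10 μM DCFH-DA for 30 min at 37 °C in the dark. Fluorescence was read at 485/550 nm. Mean ± SD, n = 3.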

Data set [2] deals with Mitogen-activated protein kinase 1 and 3 (ERK2 and ERK1) (Rattus norvegicus) (UniProt P63086+P21708). Put plainly: Inhibition of doxorubicin-induced ERK1/2 activation in rat H9c2 cells assessed as reduction in ERK1/2 phosphorylation at 20 uM in presence of doxorubicin by immunoblot analysis. The format is cell-based. In short, it runs like this:
(§1)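 H9c2 cell lysates after DOX (1 μM) alone or with derivative (20 μM) were run on SDS-PAGE and transferred to PVDF. Blots were probed for pAkt, Akt, pERK1/2, ERK1/2, Bax and Bcl-2, with β-actin as loading control. Detection used HRP secondary (2 h) and ECL, with densitometric quantification. Mean ± SD, n = 3.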
(In general: In western blotting, separated proteins are transferred to a membrane and probed.)

The next data set relates to MCF7. The experiment in a line: Antagonizing activity against doxorubicin-induced antitumor activity in human MCF7 cells assessed as cell viability at 20 uM incubated for 24 hrs in presence of doxorubicin by MTT assay. It is filed as toxicity, cell-based. The following applies: mcf7, 24 h. Put shortly: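 MCF-7 human breast cancer cells in DMEM with 10% FBS, 37 °C, 5% CO2. They were co-treated with compound (20 μM) plus DOX (1 μM) for 24 h. Viability was read by MTT: 1 h at 37 °C, formazan in DMSO, A540. Mean ± SD, n = 3.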
Background: Formazan colour is commonly taken as a measure of viable cells.

Data set [3] deals with H9c2. Put plainly: Cardioprotective activity against doxorubicin-treated rat H9c2 cells assessed as decrease in Bax protein expression at 20 uM in presence of doxorubicin by immunoblot analysis. It is filed as functional, cell-based. Put shortly:
as §1

The subject of data set [4] is H9c2. Put plainly: Activation of Akt in rat H9c2 cells assessed as increase in Akt phosphorylation at 20 uM in presence of doxorubicin by immunoblot analysis. The format is cell-based. Conditions: filed as activator. In short, it runs like this: as §1
Data set [5] deals with H9c2. Put plainly: Cardioprotective activity against doxorubicin-treated rat H9c2 cells assessed as increase in Bcl2 protein expression at 20 uM in presence of doxorubicin by immunoblot analysis. The format is functional, cell-based. Put shortly: as §1
Data set [6] has as its system H9c2. Put plainly: Antioxidant activity against rat H9c2 cells assessed as reduction in doxorubicin-induced oxidative stress by measuring reduction in intracellular ROS level at 20 uM incubated for 24 hrs by DCFH-DA staining based fluorometric analysis.
Data set [7] relates to H9c2. Put plainly: Antioxidant activity against rat H9c2 cells assessed as reduction in doxorubicin-induced oxidative stress by measuring reduction in intracellular ROS level at 1 mM incubated for 24 hrs by DCFH-DA staining based fluorometric analysis.
Data set [8] has as its system H9c2. Put plainly: Cardioprotective activity against rat H9c2 cells assessed as reduction in doxorubicin-induced cardiotoxicity by measuring cell viability at 20 uM incubated for 24 hrs in presence of doxorubicin by MTT assay. It is filed as functional. Put shortly: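 H9c2 rat cardiomyocytes in DMEM with 10% FBS, seeded for 24 h, then co-treated with compound (20 μM) and DOX (1 μM) for 24 h. MTT added for 1 h at 37 °C, formazan dissolved in DMSO, absorbance read at 540 nm. DOX alone served as positive control. Mean ± SD, n = 3.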

Data set [9] in a line: Cytotoxicity against rat H9c2 cells assessed as cell viability at 10 uM incubated for 24 hrs by MTT assay (reference value: 100%). Conditions: read-out: Activity. It is filed as toxicity, cell-based. Put shortly: (§2)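 J774A.1 murine macrophages or H9c2 rat cardiomyocytes, grown in DMEM with 10% FBS and 1% pen/strep, were seeded for 24 h and then incubated with compound alone for 24 h. MTT reagent was added for 1 h at 37 °C, formazan dissolved in DMSO, absorbance at 540 nm. Results relative to untreated cells, mean ± SD, n = 3.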

A short description of data set [10]: Cytotoxicity against mouse J774.A1 cells assessed as cell viability at 10 uM incubated for 24 hrs by MTT assay (reference value: 100%). It is filed as toxicity, cell-based. The following applies: read-out: Activity. Put shortly:
as §2

Data set [11] in a line: Cytotoxicity against rat H9c2 cells assessed as cell viability at 20 uM incubated for 24 hrs by MTT assay (reference value: 100%). The format is toxicity, cell-based. Conditions: read-out: Activity. Put shortly: as §2
Data set [12] in a line: Cytotoxicity against mouse J774.A1 cells assessed as cell viability at 20 uM incubated for 24 hrs by MTT assay (reference value: 100%). The following applies: read-out: Activity. It is filed as toxicity, cell-based. In short, it runs like this:
as §2

Mitogen-activated protein kinase 1 and 3 (ERK2 and ERK1) (Rattus norvegicus), sequence (P21708 whole entry, looked up): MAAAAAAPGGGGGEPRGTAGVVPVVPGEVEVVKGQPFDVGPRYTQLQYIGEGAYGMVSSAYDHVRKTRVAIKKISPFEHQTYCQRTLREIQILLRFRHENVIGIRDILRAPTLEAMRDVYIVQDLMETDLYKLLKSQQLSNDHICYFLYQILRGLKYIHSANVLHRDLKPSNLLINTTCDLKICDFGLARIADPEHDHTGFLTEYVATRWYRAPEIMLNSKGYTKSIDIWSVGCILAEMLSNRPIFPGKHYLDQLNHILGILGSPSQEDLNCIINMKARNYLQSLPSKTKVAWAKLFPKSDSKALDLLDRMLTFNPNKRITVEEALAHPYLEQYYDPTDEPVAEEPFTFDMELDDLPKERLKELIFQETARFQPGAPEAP
Mitogen-activated protein kinase 1 and 3 (ERK2 and ERK1) (Rattus norvegicus), sequence (P63086 whole entry, looked up): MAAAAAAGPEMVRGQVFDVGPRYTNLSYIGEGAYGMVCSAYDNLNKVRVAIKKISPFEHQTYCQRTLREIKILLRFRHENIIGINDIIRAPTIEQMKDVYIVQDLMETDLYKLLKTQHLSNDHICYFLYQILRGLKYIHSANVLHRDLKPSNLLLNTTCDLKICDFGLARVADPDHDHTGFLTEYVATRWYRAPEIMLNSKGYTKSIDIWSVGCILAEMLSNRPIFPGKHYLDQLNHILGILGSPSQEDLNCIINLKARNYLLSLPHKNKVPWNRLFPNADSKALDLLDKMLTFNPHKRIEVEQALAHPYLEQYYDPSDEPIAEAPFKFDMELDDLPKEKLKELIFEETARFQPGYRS

Regarding `CCCCCCCCCCCC1=C(O)C(=O)C2=C(Nc3ccccc3C2c2ccc(C)c(C)c2)C1=O` (stereo not given), the Activity result in the data set on H9c2 [1] and with MCF7 was “Non-Toxic” throughout. Further, the inhibition entry in data set [2] was “Active”. Further, the outcome in the data set on H9c2 [3], with H9c2 [4], with H9c2 [5] and in the data set with H9c2 [6] was Active.
Regarding `CC(=O)N[C@@H](CS)C(=O)O`, in the data set with H9c2 [7], the result was Active.
With `CCCCCCCCCCCC1=C(O)C(=O)c2c(nc3ccc(OC)cc3c2-c2ccc([N+](=O)[O-])cc2)C1=O`, the results for the Activity in the data set with H9c2 [8], in the data set on H9c2 [1] and with MCF7 were 84.3%, “Non-Toxic” and “Non-Toxic”, respectively. Moreover, the inhibition result in data set [2] is “Active”. Also, the outcome in the data set on H9c2 [3], in the data set with H9c2 [4], with H9c2 [5] and in the data set on H9c2 [6] was Active. Also, the viability at 24 h, 10 µM amounted to 99.2% in data set [9] and 81.9% in data set [10]. Besides, the viability at 24 h, 20 µM was determined as 94.4% in data set [11] and 76.3% in [12].
On to `CCCCCCCCCCCC1=C(O)C(=O)c2c(nc3ccccc3c2-c2ccc(Br)cc2)C1=O`, for which the Activity with H9c2 [8] is listed as 83.4%; with H9c2 [1] it was “Non-Toxic”; in the data set on MCF7, “Non-Toxic”. Also, in data set [2], the inhibition result is “Active”. Besides, the result in the data set with H9c2 [3], with H9c2 [4], in the data set with H9c2 [5] and with H9c2 [6] was Active.
Consider `CCCCCCCCCCCC1=C(O)C(=O)c2c(nc3ccc(Br)cc3c2-c2ccc([N+](=O)[O-])cc2)C1=O`, for which the Activity is reported as 91.2% with H9c2 [8], “Non-Toxic” in the data set on H9c2 [1] and “Non-Toxic” with MCF7. Moreover, the inhibition result in [2] is “Active”. Besides, the outcome in the data set on H9c2 [3], in the data set with H9c2 [4], with H9c2 [5] and in the data set with H9c2 [6] was Active.
In the case of `CCCCCCCCCCCC1=C(O)C(=O)c2c(nc3ccccc3c2-c2ccc(F)cc2)C1=O`, the Activity in the data set with H9c2 [8] is on record as 81.4%; in the data set with MCF7, “Toxic”.
In the case of `CCCCCCCCCCCC1=C(O)C(=O)c2c(nc3ccccc3c2-c2ccc([N+](=O)[O-])cc2)C1=O`, the Activity entry in the data set with H9c2 [1] and with MCF7 was “Non-Toxic” each time. Besides, the inhibition result in [2] was “Active”. The result in the data set on H9c2 [3], in the data set with H9c2 [4], in the data set with H9c2 [5] and in the data set on H9c2 [6] was Active.
